The results in this text go back to ChEMBL document CHEMBL3877257, “New isoxazolidinone and 3,4-dehydro-β-proline derivatives as antibacterial agents and MAO-inhibitors: A complex balance between two activities” (Eur J Med Chem, 2016).

In brackets after ≈: the same amount, converted by molar mass. Bounds are passed on as bounds.

In data set [1] the test system is HepG2. Nature of the data set: Inhibition of MAO activity in human HepG2 cells at 100 ug/mL after 24 hrs by spectrophotometric method. It is filed as cell-based. The gist of the method:
(§1)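 HepG2 on collagen, seeded at 45,000 cells/cm2, dosed two days later at 10-100 µg/mL for 24 h. Lysate MAO was measured by Amplex Red/HRP H2O2 detection, 30 min at room temperature, absorbance 570 nm. Mean ± SEM of three experiments in triplicate.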

The test system of data set [2] is Staphylococcus aureus. Nature of the data set: Antibacterial activity against Staphylococcus aureus clinical isolate after 18 to 24 hrs by broth microdilution method. Type of data set: functional. The gist of the method: (§2)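 Broth microdilution per CLSI: serial 2-fold dilutions in Mueller-Hinton broth, compounds dissolved in DMSO; equal volume of inoculum at 1x10^6 CFU/mL added to each well; 37 C for 18-24 h. MIC = lowest concentration with no visible turbidity. Clinical S. aureus strains (MRSA and MSSA) were 12 recent isolates with characterized susceptibility.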
Background: In broth dilution the organism is exposed to a series of concentrations in liquid medium.

Data set [3] relates to Staphylococcus aureus. The data set can be described thus: Antibacterial activity against Staphylococcus aureus ATCC 29213 after 18 to 24 hrs by broth microdilution method. It is filed as functional. The gist of the method:
as §2

In another data set the test system is Enterococcus faecalis. The data set can be described thus: Antibacterial activity against Enterococcus faecalis ATCC 29212 after 18 to 24 hrs by broth microdilution method. Type of data set: functional. The gist of the method:
as §2

Data set [4] in a line: Cytotoxicity against human HepG2 cells assessed as cell viability at 100 ug/mL after 24 hrs by prestoblue assay. It is filed as toxicity, cell-based. To be noted: read-out: Activity. The gist of the method:
(§3)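 HepG2 grown in DMEM with 10% heat-inactivated FBS on collagen; seeded at 45,000 cells/cm2, treated two days later for 24 h across 10-100 µg/mL. Viability read with resazurin-based PrestoBlue, 1 h at 37°C, absorbance 570 nm (reference 600 nm). Mean ± SEM, three experiments in triplicate, Student's t test.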

In data set [5] the test system is HepG2. Nature of the data set: Inhibition of MAO activity in human HepG2 cells at 10 ug/mL after 24 hrs by spectrophotometric method. Type of data set: cell-based. The gist of the method:
as §1

Data set [6] can be described thus: Cytotoxicity against human HepG2 cells assessed as decrease in cell viability at 10 ug/mL after 24 hrs by prestoblue assay. Type of data set: toxicity, cell-based. Conditions: hepg2, 24 h. The gist of the method:
as §3

As usually defined, the inhibition is the change of the read-out against control, counted positive when it falls. Low values mean a response near the control, high ones a response far below the control. In general, MIC refers to the lowest concentration that inhibits growth of the organism. The low end stands for greater potency, the high end for weaker potency. For orientation: MIC50 means the lowest concentration that inhibits either 50% of growth or 50% of the strains tested, depending on the study. A higher MIC50 goes with lower susceptibility. The term MIC90 denotes an inhibitory concentration at the 90% level, which refers to growth in some studies and to a panel of isolates in others. In the data set on HepG2 [1], `CC(=O)NC[C@H]1CN(c2ccc(N3CCOCC3)c(F)c2)C(=O)O1` [LINEZOLID] displayed an inhibition of 15%. Further, in the data set with Staphylococcus aureus [2], the minimum inhibitory concentration (MIC) was 1 to 4 µg/mL (≈ 2.96 to 11.9 µM), the MIC50 was found to be 2 µg/mL (≈ 5.93 µM) and the MIC90 was 2 µg/mL (≈ 5.93 µM).
In the case of `CCNC(=O)C1C(=O)ON(C(=O)c2ccc(N3CCOCC3)c(F)c2)C1C(C)C` (stereo not drawn), the MIC against Staphylococcus aureus [3], against Enterococcus faecalis and with Staphylococcus aureus [2] was over 128 µg/mL throughout. Also, in data set [4], the viability at 24 h, 100 ug/mL was found to be 10%. Moreover, the inhibition in the data set with HepG2 [5] was found to be 25%; with HepG2 [1] it was 45%. Further, in the data set on Staphylococcus aureus [2], the MIC50 was over 128 µg/mL. In addition, the MIC90 against Staphylococcus aureus [2] is over 128 µg/mL. Also, the Activity result in data set [6] was “Non-Toxic”.
As for `CCNC(=O)C1=CCN(C(=O)c2ccc(N3CCOCC3)c(F)c2)[C@H]1C(C)C`, the MIC with Staphylococcus aureus [3], against Enterococcus faecalis and against Staphylococcus aureus [2] was over 128 µg/mL in each case. For the same compound, the viability at 24 h, 100 ug/mL in data set [4] stood at 20%. The inhibition amounted to 25% in the data set with HepG2 [5] and 45% with HepG2 [1]. The same compound yielded an MIC50 in the data set on Staphylococcus aureus [2] of over 128 µg/mL. This compound came in with an MIC90 with Staphylococcus aureus [2] of over 128 µg/mL. For the same compound, the Activity result in data set [6] is on record as “Non-Toxic”.
In the case of `CCNC(=O)C1=CCN(C(=O)c2ccc(N3CCOCC3)c(F)c2)[C@@H]1C(C)C`, the MIC in the data set on Staphylococcus aureus [3] is over 128 µg/mL. The MIC with Enterococcus faecalis was over 128 µg/mL. Moreover, in data set [4], the viability at 24 h, 100 ug/mL was found to be 10%. In the data set with Staphylococcus aureus [2], this compound registered an MIC of over 128 µg/mL, an MIC50 of over 128 µg/mL and an MIC90 of over 128 µg/mL. Further, in data set [6], the Activity entry is “Non-Toxic”.
For the compound `CCNC(=O)C1C(=O)ON(C(=O)c2ccc(N3CCOCC3)c(F)c2)C1C1CCCCC1` (stereo not drawn), the results for the MIC in the data set on Staphylococcus aureus [3], against Enterococcus faecalis and with Staphylococcus aureus [2] were over 128 µg/mL, over 128 µg/mL and 32 to 128 µg/mL (≈ 71.5 to 286 µM), respectively. Also, the viability at 24 h, 100 ug/mL in data set [4] was determined as 10%. For the same compound, the inhibition was determined as 25% in the data set with HepG2 [5] and 45% in the data set with HepG2 [1]. Moreover, the MIC50 with Staphylococcus aureus [2] stood at 64 µg/mL (≈ 143 µM). Moreover, the MIC90 in the data set with Staphylococcus aureus [2] was over 128 µg/mL. Further, the Activity entry in data set [6] is recorded as “Non-Toxic”.
